Rows were chosen to be rich in hits. Some 2.5% of all compounds tested hit in one or more screens of this group.
DENV2 CPE = DENV2-induced cell death inhibition; AID 651640; actives 1.7% (n = 350,000); DENV2-infected cells, cytopathic effect rescue, plate reader; CPE inhibition, % at 9.99 µM; in the data active = CPE inhibition above about 20%, passing the limit was not always enough; inconclusive = no clear call, values can overlap the other calls; tested in BHK-21 cells
PglD inh = blocks C. jejuni PglD acetyltransferase activity. inhibition, % at 12.5 µM. AID 602405. purified PglD enzyme, DTNB colorimetric CoA detection. actives 0.098% (n = 360,000); in the data active = inhibition above about 16%, passing the limit was not always enough; inconclusive = no clear call, values can overlap the other calls
ERAP1 inh = inhibitors of human ERAP1 aminopeptidase; Q9NZ08; recombinant ERAP1, Leu-AMC fluorescence, 60 min; inhibition, % at 10.7 µM; actives 0.15% (n = 340,000); AID 652197;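 active = mean replicate inhibition of at least 30%, or all replicates individually reaching that 30% level; inactive = mean below 30% and not every replicate reaching it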
E-sel inducer = E-selectin induction on HUVECs; P16581; HUVEC E-selectin immunofluorescence imaging; normalized: neutral wells 0, TNF-alpha wells 100; activation, % at 7.58 µM; actives 0.37% (n = 260,000);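 active = mean E-selectin-positive cell signal at least 10% of the positive control, reached in at least 60% of replicates, without over 20% cell loss; inconclusive = no rule given, readout overlaps actives, possibly toxicity-flagged; inactive = the rest, including those meeting only one limit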
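Test system: HUVEC | Signal: Immunofluorescence imaging | Read-out: Percent E-selectin-positive cells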
SIRT5 block = sirtuin-5 (human) deacylase inhibition | Purified SirT5, succinyl-peptide AMC, trypsin-coupled fluorescence | inhibition, % at 15 µM | actives 1.1% (n = 330,000); in the data active = inhibition above about 15%; inconclusive = no clear call, values can overlap the other calls
Target sequence (Q9NXA8 whole entry, looked up): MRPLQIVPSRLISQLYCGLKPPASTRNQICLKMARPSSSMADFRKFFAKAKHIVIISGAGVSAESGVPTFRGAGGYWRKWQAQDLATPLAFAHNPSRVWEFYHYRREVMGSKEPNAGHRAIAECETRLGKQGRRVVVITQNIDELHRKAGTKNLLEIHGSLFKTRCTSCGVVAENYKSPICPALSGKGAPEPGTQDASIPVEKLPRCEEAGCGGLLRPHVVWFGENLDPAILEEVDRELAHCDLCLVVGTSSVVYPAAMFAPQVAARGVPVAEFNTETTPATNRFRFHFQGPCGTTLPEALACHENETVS
Numbers stand for hits; 0 = inactive; ? = inconclusive; - = no result shown; ! = repeats disagree.

SMILES	DENV2 CPE	PglD inh	ERAP1 inh	E-sel inducer	SIRT5 block
C[C@@H]1CN([C@H](C)CO)C(=O)c2cc(NC(=O)c3ccccc3)ccc2O[C@@H](C)CCCCO[C@@H]1CN(C)S(C)(=O)=O	0	0	0	0	0
CCN(C[C@H]1N[C@@](CC)(C(=O)OC)[C@H]2C(=O)N(C)C(=O)[C@@H]12)S(=O)(=O)c1ccc(C(F)(F)F)cc1	52.1	0	0	-	0
CC(=C\c1ccco1)/C=C(\C#N)C(=O)NCCc1c[nH]c2ccccc12	58	-	0	0	0
CC(C)C1C(=O)N(Cc2cn(CCC3OCCO3)nn2)CCS(=O)(=O)N1Cc1ccc(-c2ccc(Cl)c(Cl)c2)cc1 (stereo not drawn)	25	-	0	-	0
O=C(O)c1ccccc1NS(=O)(=O)c1cccc(C(F)(F)F)c1	-	0	-	-	-
C[C@H]1CN([C@@H](C)CO)C(=O)c2cc(NC(=O)c3ccncc3)ccc2O[C@@H]1CN(C)C(=O)NC1CCCCC1	0	0	0	-	0
O=C1C(Nc2ccc(O)cc2)=C/C(=N/S(=O)(=O)c2cccs2)c2ccccc21	0	-	0	-	0
CC(C)N(C(=O)[C@H]1C[C@H](CC(=O)NCCCN(C)C)C(=O)N2CCc3c([nH]c4cc(CCC(=O)N(C)C)ccc34)[C@]12C)C(C)C	0	0	0	-	0
Nc1ccccc1C(=O)N=Nc1[nH]c(N)c2ccccc12	0	-	0	-	18
OC[C@@H]1[C@@H](c2ccccc2)C2(CN(CC3CCOCC3)C2)N1Cc1nccs1	51.1	-	0	0	0
CCC[C@H]1CC(=O)C=C(c2ccsc2)ON1C(=O)OC(C)(C)C	0	0	0	0	21.5
CCN(CC)c1ccc(/C=N/N2CCN(Cc3ccccc3Cl)CC2)c(O)c1	0	0	0	-	0
COc1cccc(C#Cc2ccc3c(c2)O[C@@H](CN(C)C(=O)c2ccccn2)[C@@H](C)CN([C@H](C)CO)S3(=O)=O)c1	?	0	0	0	16!
O=C(Cc1cccc(NC(=O)C2CCCN(C(=O)C3CCCCC3)C2)c1)Nc1ccc(C(=O)N2CCOCC2)cc1 (stereo not drawn)	23.7	0	0	0	0
COc1ccc(S(=O)(=O)Nc2ccc3c(c2)C(=O)N([C@H](C)CO)C[C@H](C)[C@@H](CN(C)Cc2ccc(C(F)(F)F)cc2)OCCCC[C@H](C)O3)cc1	0	0	0	0	0
C[C@@H]1CN([C@H](C)CO)S(=O)(=O)c2ccc(/C=C/c3ccccc3)cc2O[C@H]1CN(C)Cc1ccccc1	0	0	0	0	23.3
CCOc1ccc(-n2c(=S)sc3c(=O)n(-c4ccc(F)cc4)c(SCC(=O)O)nc32)cc1	0	0	0	0	29
CCCCn1c(N)c(N(CC(C)C)C(=O)c2cccc(S(=O)(=O)N3CCCCC3)c2)c(=O)[nH]c1=O	0	0	0	-	0
O=C(COC(=O)CCCc1nc2ccccc2s1)NC(=O)NCc1ccco1	0	0	0	0	0
Cc1ccc(S(=O)(=O)N(C)C[C@@H]2OCCCC[C@H](C)Oc3ccc(NS(=O)(=O)c4ccc(F)cc4)cc3C(=O)N([C@@H](C)CO)C[C@@H]2C)cc1	0	0	0	0	20.0
O=C(Cc1ccc(S(=O)(=O)N2CCOCC2)s1)NCC(=O)Nc1ccccc1Br	126	0	0	0	0
Cc1ccc(S(=O)(=O)N(C)C[C@H]2OCCCC[C@H](C)Oc3ccc(NS(=O)(=O)c4cccs4)cc3C(=O)N([C@H](C)CO)C[C@@H]2C)cc1	0	0	0	-	0
COc1ccc(-c2cnnc(N/N=C/c3ccc(-c4ccc([N+](=O)[O-])cc4)o3)n2)cc1	0	-	0	0	0
O=C(CNS(=O)(=O)c1ccc(F)c(Cl)c1)NCCc1ccccc1	0	0	0	-	0
COc1cccc(-c2ccc3c(c2)O[C@@H](CN(C)Cc2cccnc2)[C@H](C)CN([C@H](C)CO)S3(=O)=O)c1	0	0	0	0	0
SMILES	DENV2 CPE	PglD inh	ERAP1 inh	E-sel inducer	SIRT5 block
Cc1occc1C(=O)Nc1cc(S(=O)(=O)N2CCOCC2)ccc1OC(C)C	0	0	0	-	0
CO[C@H]1CN(C)C(=O)c2ccc(NC(=O)NC(C)C)cc2OC[C@@H](C)NC[C@@H]1C	0	0	0	0	0
COc1ccc2c3c(n(C)c2c1)[C@H](CO)N(Cc1ccccc1Cl)CC31CN(C(=O)CC2CC2)C1	0	-	0	0	0
C=CC[C@@H](CC(=O)N[C@@H](CO)Cc1ccccc1)C(=O)N[C@H](COC(=O)[C@@H](CC=C)CC(=O)OC(C)(C)C)Cc1ccccc1	0	0	-	0	-
Cc1ccc(S(=O)(=O)Nc2ccc3c(c2)CC(=O)N([C@H](C)CO)C[C@@H](C)[C@@H](CN(C)CC2CCCCC2)O3)cc1	0	0	0	-	0
O=C([C@@H]1[C@@H](CO)[C@@H]2Cn3c(cccc3=O)[C@H]1N2CC1CCCC1)N1CCCCC1	0	0	0	0	0
C[C@@H]1CCCCO[C@H](CN(C)S(=O)(=O)c2ccccc2)[C@@H](C)CN([C@@H](C)CO)C(=O)c2cc(NS(=O)(=O)c3ccc(F)cc3)ccc2O1	25	-	0	0	0
CC(C)(C)CC(=O)Nc1ccc(-c2cn3cccnc3n2)cc1	0	0	0	34	0
C[C@@H]1CN([C@@H](C)CO)C(=O)c2cc(NC(=O)Nc3ccc(C(F)(F)F)cc3)ccc2O[C@@H](C)CCCCO[C@H]1CN(C)S(=O)(=O)c1cn(C)cn1	-	0	-	0	-
Cn1cnc(S(=O)(=O)N2CC[C@@H]3[C@H](CO)Nc4ccc(-c5ccccc5F)cc4[C@@H]32)c1	0	0	-	0	-
CCC(=O)N1CC2(C1)CN(C(=O)Nc1ccc(F)cc1)[C@H](CO)c1c2c2ccc(OC)cc2n1C	80	-	-	0	-
CN1CCN(CC(O)COc2ccc(S(=O)(=O)N3CCOCC3)cc2)CC1 (stereo not drawn)	46	0	0	0	0
Cc1cccc(C)c1NC(=O)CN(C)C(=O)c1ccccc1SCC(=O)N1CCCC1	0	0	0	-	16
COc1ccccc1-c1cc(C(=O)NC(C)C)no1	0	0	0	-	22
C[C@@H]1CCCCO[C@@H](CN(C)C(=O)C2CCCCC2)[C@@H](C)CN([C@H](C)CO)C(=O)c2cc(NC(=O)Nc3cccc4ccccc34)ccc2O1	22	0	0	0	0
C[C@H]1CN([C@@H](C)CO)C(=O)c2cccc(NC(=O)C3CC3)c2O[C@H]1CN(C)CC1CCCCC1	0	0	0	0	0
CC(C)(C)n1nnnc1C(c1cc2ccccc2o1)N1CCOCC1 (stereo not drawn)	107	-	0	0	0
C[C@@H]1CN([C@H](C)CO)C(=O)c2cc(NC(=O)CCCN(C)C)ccc2O[C@@H](C)CCCCO[C@H]1CN(C)S(=O)(=O)c1ccccc1	23	0	0	0	0
C[C@H](CO)N1C[C@H](C)[C@H](CN(C)Cc2ccc(C(=O)Nc3ccccc3N)cc2)Oc2ccc(NS(=O)(=O)c3cccs3)cc2CC1=O	0	0	0	59	0
CCOC(=O)C(NC(C)=O)(Nc1ccc(S(=O)(=O)Nc2nccs2)cc1)C(F)(F)F (stereo not drawn)	-	0	-	-	-
CC1CCN(S(=O)(=O)c2ccc(NC(=O)C3CC3)cc2)CC1	0	-	0	-	0

Screening data deposited in PubChem by Broad Institute.
